Data set [1] in a line: Drug localization in lysosomes of human HeLa cells at 100 nM incubated for 3 hrs by NAO probe based analysis. Particulars: 0.1 µM. Format: ADME, subcellular, Lysosome. The gist of the method: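 HeLa cells given TAMRA-labelled peptide 100 nM for 3 h and cardiolipin stained with NAO (100 nM, 1 h), with or without 20 μM CCCP for 30 min; LysoTracker 50 nM. Confocal images, Pearson r from five independent images (63×) per condition.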

The test system of data set [2] is Lipid bilayer. In words: Binding affinity to cardiolipin-rich POPC/POPE by SPR analysis.
In data set [3] the test system is HeLa. The data set can be described thus: Inhibition of H2O2-induced intracellular ROS level in human HeLa cells at EC50 incubated for […] followed by H2O2 addition measured for 10 mins by H2DCFDA probe based analysis. Format: functional, cell-based. Particulars: time 220.0 min.
Data set [4] can be described thus: Drug uptake in CCCP-damaged mitochondria of human HeLa cells at 100 nM by MitoTracker probe based assay. Format: ADME. Particulars: 16 min, 0.1 µM, TDE = time-dependent effect. The gist of the method: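 HeLa cells given TAMRA-labelled peptide 100 nM for 3 h with MitoTracker staining; mitochondria damaged with 20 μM CCCP (30 min) or by CCCP during time-lapse confocal imaging. Red/green Pearson r calculated.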

Data set [5] has as its system Mitochondria. In words: Inhibition of antimycin A-induced mitochondrial ROS generation in human HeLa cells incubated for 190 mins followed by antimycin A addition measured after 90 mins by MitoSOX probe based analysis. Particulars: dose lower […], dose upper 10.0 nM. Format: functional. The essentials: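 HeLa cells seeded, stained 24 h later with MitoSOX 5 μM for 10 min, washed, HBSS, read on plate reader at 37 °C (Ex/Em 510/580 nm).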

In data set [6] the test system is HeLa. The data set can be described thus: Induction of antimycin A-reduced ATP production in human HeLa cells incubated for 3 hrs followed by antimycin A addition measured after 3 hrs by luminescence based analysis. Format: functional, cell-based. Particulars: dose 10-20 nM, time 6.0 hrs. The gist of the method: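 Cellular ATP measured by luminescence with an ATP detection kit after peptide pretreatment.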

Data set [7] can be described thus: Drug localization in mitochondria of human tubular epithelial cells upto 100 nM by MitoTracker probe based assay. Particulars: epithelial cell, 0.1 µM. Format: ADME.
The nature of data set [8]: Drug localization in H2O2-damaged mitochondria of human tubular epithelial cells pretreated for 3 hrs followed by H2O2 addition measured after 30 mins by fluorescence based analysis. Particulars: epithelial cell, time 3.5 hrs. Format: ADME.
Data set [9] deals with Mus musculus. In words: Protection against colistin-induced nephrotoxicity in C57BL/6 mouse model assessed as appearance of cristae formation in mitochondria of kidney at 1 mg/kg, ip administered once every other day measured after 7 days by TEM analysis. Particulars: time 7.0 day. Format: functional, organism-based. The essentials:
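Male C57BL/6 mice, 7 weeks, given colistin 20 mg/kg sc daily for 7 days with peptide 1 mg/kg ip once every other day, n = 5 per group; kidney mitochondria examined by TEM.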

Data set [10] has as its system Mus musculus. In words: Protection against […] C57BL/6 mouse model assessed as reduction in cast formation at 1 mg/kg, ip administered thrice a week prior to induction of bilateral ischemia-reperfusion injury measured after 6 days by IHC analysis. Format: functional, organism-based. Particulars: time 6.0 day.
Data set [11] has as its system Mus musculus. The data set can be described thus: Protection against […] C57BL/6 mouse model assessed as reduction in inflammatory cell infiltration at 1 mg/kg, ip administered thrice a week prior to induction of bilateral ischemia-reperfusion injury measured after 6 days by IHC analysis. Format: functional, organism-based. Particulars: time 6.0 day.

The subject of data set [12] is Mus musculus. In words: Protection against […] C57BL/6 mouse model assessed as decrease in cyt C level at 1 mg/kg, ip administered thrice a week prior to induction of bilateral ischemia-reperfusion injury measured after 6 days by IHC analysis. Format: functional, organism-based. Particulars: time 6.0 day.
Data set [13] relates to Mus musculus. The data set can be described thus: Protection against […] C57BL/6 mouse model assessed as increase in SOD-1 level at 1 mg/kg, ip administered thrice a week prior to induction of bilateral ischemia-reperfusion injury measured after 6 days by IHC analysis. Format: functional, organism-based. Particulars: time 6.0 day.
For data set [14], the system named is Mus musculus. In words: Protection against […] C57BL/6 mouse model assessed as decrease in NGAL level at 1 mg/kg, ip administered thrice a week prior to induction of bilateral ischemia-reperfusion injury measured after 6 days by Western blot analysis. Format: functional, organism-based. Particulars: time 6.0 day.
Data set [15] relates to Mus musculus. In words: Protection against […] C57BL/6 mouse model assessed as increase in NQO-1 mRNA level at 1 mg/kg, ip administered thrice a week prior to induction of bilateral ischemia-reperfusion injury measured after 6 days by qPCR analysis. Format: functional, organism-based. Particulars: time 6.0 day.
In data set [16] the test system is Mus musculus. In words: Protection against […] C57BL/6 mouse model assessed as increase in SOD-1 mRNA level at 1 mg/kg, ip administered thrice a week prior to induction of bilateral ischemia-reperfusion injury measured after 6 days by qPCR analysis. Particulars: time 6.0 day. Format: functional, organism-based.
Data set [17] has as its system Mus musculus. The data set can be described thus: Protection against […] C57BL/6 mouse model assessed as increase in IL-10 mRNA level at 1 mg/kg, ip administered thrice a week prior to induction of bilateral ischemia-reperfusion injury measured after 6 days by qPCR analysis. Format: functional, organism-based. Particulars: time 6.0 day.

Data set [18] has as its system Mus musculus. The data set can be described thus: Protection against […] C57BL/6 mouse model assessed as increase in ATP6 mRNA level at 1 mg/kg, ip administered thrice a week prior to induction of bilateral ischemia-reperfusion injury measured after 6 days by qPCR analysis. Particulars: time 6.0 day. Format: functional, organism-based.

The subject of data set [19] is Mus musculus. The data set can be described thus: Protection against […] C57BL/6 mouse model assessed as decrease in serum BUN level at 1 mg/kg, ip measured after 23 hrs. Format: functional, organism-based.

Here are results for one compound from ChEMBL document CHEMBL5634162, “Cyclohexylalanine-Containing α-Helical Amphipathic Peptide Targets Cardiolipin, Rescuing Mitochondrial Dysfunction in Kidney Injury” (J Med Chem, 2024).

Activity calls are given as the source filed them. The rule behind the calls is not given here. Where a SMILES comes first, the peptide text is derived from it. Bridges are numbered along the chain shown (N, C = ends). Roman numbers before positions name the chains, in order. [ ]: non-standard residue; d: D form. The star is where a group is joined. 5TAMRA = CN(C)c1ccc2c(c1)Oc1cc(N(C)C)ccc1C21OC(=O)c2cc(C(=O)*)ccc21; Cha = N[C@@H](CC1CCCCC1)C(=O)O

In the case of `CC(=O)N[C@@H](CC1CCCCC1)C(=O)N[C@H]1CSSC[C@@H](C(=O)N[C@@H](CCCNC(=N)N)C(N)=O)NC(=O)[C@H](CC2CCCCC2)NC(=O)[C@H](CCCNC(=N)N)NC(=O)[C@H](CCCNC(=N)N)NC(=O)[C@H](CC2CCCCC2)NC(=O)[C@H](CC(C)C)NC(=O)[C@H](CCCNC(=N)N)NC(=O)[C@@H](NC(=O)[C@H](CC2CCCCC2)NC(=O)c2ccc3c(c2)C(=O)OC32c3ccc(N(C)C)cc3Oc3cc(N(C)C)ccc32)CSSC[C@@H](C(=O)N[C@@H](CCCNC(=N)N)C(N)=O)NC(=O)[C@H](CC2CCCCC2)NC(=O)[C@H](CCCNC(=N)N)NC(=O)[C@H](CCCNC(=N)N)NC(=O)[C@H](CC2CCCCC2)NC(=O)[C@H](CC(C)C)NC(=O)[C@H](CCCNC(=N)N)NC1=O` (I: Ac-[Cha]CRL[Cha]RR[Cha]CR-NH2 / II: 5TAMRA-[Cha]CRL[Cha]RR[Cha]CR-NH2; disulfide I:2-II:9, I:9-II:2), the Drug uptake entry is listed as “Active” in [1], “Tde” in data set [4], “Active” in data set [7] and “Active” in data set [8]. Further, the result in data set [2], in data set [9], in [10], in data set [11], in [12] and in data set [13] was Active. In addition, the outcome in data set [14], in data set [15], in data set [16], in data set [17], in [18] and in data set [19] was Active. Also, the inhibition entry in [3] is “Active”. In addition, the inhibition entry in [5] is “Dose-Dependent Effect”. Moreover, in [6], the Activity result is “Dose-Dependent Effect”.
